A number with no mark means an inactive call.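 Rule for the calls, unless noted: active = growth inhibition above a set limit, 3 SD over mean compound inhibition, in both replicates (cut at about 43% in these data); inconclusive = above the limit in only one replicate; inactive = at or below the limit in both replicates.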
Assay: OD615 S. cerevisiae growth inhibition, permissive medium, pilot counter-assay, permissive growth control for S. cerevisiae lifespan shortening project (AID 705;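 active = growth inhibition above 25% in both replicates, a cutoff set 3 SD above the mean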)
Details: OD615, 24 h, at 10 µM, stronger effect = higher value
Outline: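 System: engineered DeaD yeast; Medium: permissive raffinose/galactose medium; Compound dosing: 10 µM single dose, 0.25% DMSO; Incubation: 4 h cell pre-growth, 24 h exposure at 30 °C; Technique: OD at 615 nm; Evaluation: growth inhibition from lowered OD615 after 24 h.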
For O=S(=O)(NC1CCCCC1)c1cccc(-c2nnc(-c3ccccc3)o2)c1, the growth inhibition was -12.2%. COc1ccc(CN2CCNC(=O)C2CC(=O)O)cc1OC (stereo unspecified) showed a growth inhibition of -14.2%. For COc1ccc2c(Cl)c(C(=O)NC3CCS(=O)(=O)C3)sc2c1 (stereo unspecified), the growth inhibition was 1.61%. For O=C(Cn1cc2c(n1)CCCCC2)NCc1ccccn1, the growth inhibition was -5.75%. In the case of Cn1cccc1Cc1nnc(SCC(=O)NC2CCCCC2)n1CCc1ccccc1, the growth inhibition is reported as 9.32%. For CCc1ccc(C2CC(c3ccccc3)Nc3nc(N)nn32)cc1 (stereo unspecified), the growth inhibition was -5.9%.

Assay: Restrictive medium S. cerevisiae growth inhibition, OD615, pilot screen of yeast lifespan reduction project, restrictive growth control (AID 706);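 note: modified DeaD lifespan yeast strain shifted to restrictive glucose medium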
Details: OD615, 48 h, at 10 µM, stronger effect = higher value
Outline: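 Material: modified S. cerevisiae; buffer or medium: CSMM-D glucose medium; doses: one concentration, 10 µM final, 0.25% DMSO; incubation: 48 h compound exposure at 30 °C; detection: optical density at 615 nm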
CC(=O)Nc1sc(C)c(C)c1CN1CCN(S(=O)(=O)c2ccccc2)CC1 showed a growth inhibition of -23.5%. Work on CC(C)CC(=O)Nc1ccc(C(=O)COc2ccc(-c3nnco3)cc2)cc1 yielded a growth inhibition of -0.795%. Work on C=CCSC1=N/C(=C\c2ccc(C)o2)C(=O)S1 yielded a growth inhibition of -6.84%. Cc1ccc(-c2nn3c(C)nnc3s2)cc1NC(=O)c1ccco1 showed a growth inhibition of 25.2%. With CCN(CC)P1(=O)OC(c2cc(OC)c(OC)c(OC)c2)=Nc2c1c(C)nn2-c1ccccc1 (stereo unspecified) the growth inhibition was -13.3%. Work on CCc1ccc(NC(=O)c2ccc3c(c2)C(=O)N(Cc2ccco2)C3=O)cc1 yielded a growth inhibition of 7.26%. For CSC1=NCCN1C(=O)c1ccc(Br)o1, the growth inhibition was -7.89%. Work on COc1ccccc1NC(=O)C1C2C=CC3(CN(Cc4cccnc4)C(=O)C13)O2 (stereo unspecified) yielded a growth inhibition of 4.22%. In the case of Cn1c(Cn2c(=O)sc3ccccc32)nnc1SCC(=O)NCc1ccccc1Cl, the growth inhibition is reported as -13.9%. CCN1C(=O)c2ccccc2S(=O)c2ccc(C(=O)N3CCCC3)cc21 (stereo unspecified) gave a growth inhibition of 3.54%.

Source: PubChem BioAssay
